Columns and labels:
[1] = species on record: Homo sapiens; experiment: Stabilization of 5'Dabcyl/3'FAM labeled human telomeric sequence G-quadruplex DNA assessed as increase in melting temperature at 2.5 uM pretreated for 5 mins at 30 degreeC followed by 5 mins incubation at 95 degreeC by fluorescence assay
In short: (§1)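 FRET melting in LiP buffer (10 mM LiOH, 50 mM KCl, pH 7.0 with H3PO4), ex 488 nm, em 520 nm. Samples were held 5 min at 30 °C, heated at 1 °C/min to 95 °C, held 5 min, then re-annealed. Tm came from first derivatives; ΔTm = shift with ligand at 2.5; at least three runs.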

[2] = Stabilization of 5'Dabcyl/3'FAM labeled duplex DNA (unknown origin) assessed as increase in melting temperature at 2.5 uM pretreated for 5 mins at 30 degreeC followed by 5 mins incubation at 95 degreeC by fluorescence assay; in short: as §1
[3] = test system: CCRF-CEM; experiment: Growth inhibition of human CCRF-CEM cells incubated for 48 hrs by sulforhodamine B assay; type: functional
[4] = test system: HL-60; experiment: Growth inhibition of human HL60 cells incubated for 48 hrs by sulforhodamine B assay; type: functional; conditions: HL-60, 48 h
[5] = test system: K562; experiment: Growth inhibition of human K562 cells incubated for 48 hrs by sulforhodamine B assay; type: functional; conditions: K562, 48 h
[6] = test system: RPMI-8226; experiment: Growth inhibition of human RPMI8226 cells incubated for 48 hrs by sulforhodamine B assay; type: functional; conditions: RPMI-8226, 48 h
[7] = test system: SR; experiment: Growth inhibition of human SR cells incubated for 48 hrs by sulforhodamine B assay; type: functional
[8] = test system: A549; experiment: Growth inhibition of human A549/ATCC cells incubated for 48 hrs by sulforhodamine B assay; type: functional; conditions: A549, 48 h
[9] = test system: HOP-92; experiment: Growth inhibition of human HOP92 cells incubated for 48 hrs by sulforhodamine B assay; type: functional; conditions: HOP-92, 48 h
[10] = test system: NCI-H226; experiment: Growth inhibition of human NCI-H226 cells incubated for 48 hrs by sulforhodamine B assay; type: functional; conditions: NCI-H226, 48 h
[11] = test system: HCC 2998; experiment: Growth inhibition of human HCC2998 cells incubated for 48 hrs by sulforhodamine B assay; type: functional; conditions: HCC 2998, 48 h
[12] = test system: HCT-116; experiment: Growth inhibition of human HCT116 cells incubated for 48 hrs by sulforhodamine B assay; type: functional; conditions: HCT-116, 48 h
[13] = test system: HT-29; experiment: Growth inhibition of human HT-29 cells incubated for 48 hrs by sulforhodamine B assay; type: functional; conditions: HT-29, 48 h
[14] = test system: KM12; experiment: Growth inhibition of human KM12 cells incubated for 48 hrs by sulforhodamine B assay; type: functional; conditions: KM12, 48 h
[15] = test system: SW-620; experiment: Growth inhibition of human SW620 cells incubated for 48 hrs by sulforhodamine B assay; type: functional; conditions: SW-620, 48 h
[16] = test system: SF-295; experiment: Growth inhibition of human SF295 cells incubated for 48 hrs by sulforhodamine B assay; type: functional; conditions: SF-295, 48 h
[17] = test system: SF-539; experiment: Growth inhibition of human SF539 cells incubated for 48 hrs by sulforhodamine B assay; type: functional; conditions: SF-539, 48 h
[18] = test system: SNB-19; experiment: Growth inhibition of human SNB19 cells incubated for 48 hrs by sulforhodamine B assay; type: functional; conditions: SNB-19, 48 h
[19] = test system: SNB-75; experiment: Growth inhibition of human SNB75 cells incubated for 48 hrs by sulforhodamine B assay; type: functional; conditions: SNB-75, 48 h
[20] = test system: LOX IMVI; experiment: Growth inhibition of human LOXIMVI cells incubated for 48 hrs by sulforhodamine B assay; type: functional
[21] = test system: Malme-3M; experiment: Growth inhibition of human MALME-3M cells incubated for 48 hrs by sulforhodamine B assay; type: functional
[22] = test system: M14; experiment: Growth inhibition of human M14 cells incubated for 48 hrs by sulforhodamine B assay; type: functional; conditions: M14, 48 h
[23] = test system: MDA-MB-435; experiment: Growth inhibition of human MDA-MB-435 cells incubated for 48 hrs by sulforhodamine B assay; type: functional; conditions: MDA-MB-435, 48 h
[24] = test system: SK-MEL-2; experiment: Growth inhibition of human SK-MEL-2 cells incubated for 48 hrs by sulforhodamine B assay; type: functional; conditions: SK-MEL-2, 48 h
[25] = test system: SK-MEL-28; experiment: Growth inhibition of human SK-MEL-28 cells incubated for 48 hrs by sulforhodamine B assay; type: functional; conditions: SK-MEL-28, 48 h
[26] = test system: SK-MEL-5; experiment: Growth inhibition of human SK-MEL-5 cells incubated for 48 hrs by sulforhodamine B assay; type: functional; conditions: SK-MEL-5, 48 h
[27] = test system: UACC-62; experiment: Growth inhibition of human UACC62 cells incubated for 48 hrs by sulforhodamine B assay; type: functional; conditions: UACC-62, 48 h
[28] = test system: IGROV-1; experiment: Growth inhibition of human IGROV1 cells incubated for 48 hrs by sulforhodamine B assay; type: functional; conditions: IGROV-1, 48 h
[29] = test system: OVCAR-3; experiment: Growth inhibition of human OVCAR3 cells incubated for 48 hrs by sulforhodamine B assay; type: functional; conditions: OVCAR-3, 48 h
[30] = test system: OVCAR-4; experiment: Growth inhibition of human OVCAR4 cells incubated for 48 hrs by sulforhodamine B assay; type: functional; conditions: OVCAR-4, 48 h
[31] = test system: OVCAR-5; experiment: Growth inhibition of human OVCAR5 cells incubated for 48 hrs by sulforhodamine B assay; type: functional; conditions: OVCAR-5, 48 h
[32] = test system: OVCAR-8; experiment: Growth inhibition of human OVCAR8 cells incubated for 48 hrs by sulforhodamine B assay; type: functional; conditions: OVCAR-8, 48 h
[33] = test system: NCI/ADR-RES; experiment: Growth inhibition of human NCI-ADR-RES cells incubated for 48 hrs by sulforhodamine B assay; type: functional
[34] = test system: A498; experiment: Growth inhibition of human A498 cells incubated for 48 hrs by sulforhodamine B assay; type: functional; conditions: A498, 48 h
[35] = test system: ACHN; experiment: Growth inhibition of human ACHN cells incubated for 48 hrs by sulforhodamine B assay; type: functional
[36] = test system: RXF 393; experiment: Growth inhibition of human RXF393 cells incubated for 48 hrs by sulforhodamine B assay; type: functional; conditions: RXF 393, 48 h
[37] = test system: SN12C; experiment: Growth inhibition of human SN12C cells incubated for 48 hrs by sulforhodamine B assay; type: functional
[38] = test system: UO-31; experiment: Growth inhibition of human UO31 cells incubated for 48 hrs by sulforhodamine B assay; type: functional; conditions: UO-31, 48 h
[39] = test system: PC-3; experiment: Growth inhibition of human PC3 cells incubated for 48 hrs by sulforhodamine B assay; type: functional; conditions: PC-3, 48 h
[40] = test system: DU-145; experiment: Growth inhibition of human DU145 cells incubated for 48 hrs by sulforhodamine B assay; type: functional; conditions: DU-145, 48 h
[41] = test system: MCF7; experiment: Growth inhibition of human MCF7 cells incubated for 48 hrs by sulforhodamine B assay; type: functional; conditions: MCF7, 48 h
[42] = test system: MDA-MB-231; experiment: Growth inhibition of human MDA-MB-231 cells incubated for 48 hrs by sulforhodamine B assay; type: functional; conditions: MDA-MB-231, 48 h
[43] = test system: Hs-578T; experiment: Growth inhibition of human Hs 578T cells incubated for 48 hrs by sulforhodamine B assay; type: functional
[44] = test system: MDA-MB-468; experiment: Growth inhibition of human MDA-MB-468 cells incubated for 48 hrs by sulforhodamine B assay; type: functional; conditions: MDA-MB-468, 48 h

SMILES: COc1ccccc1CNCCCN1C(=O)c2ccc3c4c(ccc(c24)C1=O)C(=O)N(CCCCNCCCN)C3=O
- ΔTm [1]: 22.2 °C
- ΔTm [2]: 9.1 °C
- GI50 [3]: 0.7 µM
- GI50 [4]: 1.06 µM
- GI50 [5]: 1.9 µM
- GI50 [6]: 1.95 µM
- GI50 [7]: 0.038 µM
- GI50 [8]: 1.58 µM
- GI50 [9]: 2.04 µM
- GI50 [10]: 2.26 µM
- GI50 [11]: 0.81 µM
- GI50 [12]: 0.742 µM
- GI50 [13]: 0.998 µM
- GI50 [14]: 2.55 µM
- GI50 [15]: 0.641 µM
- GI50 [16]: 3.66 µM
- GI50 [17]: 1.69 µM
- GI50 [18]: 1.32 µM
- GI50 [19]: 16.7 µM
- GI50 [20]: 1.03 µM
- GI50 [21]: 0.984 µM
- GI50 [22]: 1.9 µM
- GI50 [23]: 0.96 µM
- GI50 [24]: 1.09 µM
- GI50 [25]: 1.63 µM
- GI50 [26]: 0.73 µM
- GI50 [27]: 1.1 µM
- GI50 [28]: 1.44 µM
- GI50 [29]: 0.338 µM
- GI50 [30]: 0.713 µM
- GI50 [31]: 3.05 µM
- GI50 [32]: 0.826 µM
- GI50 [33]: 5.99 µM
- GI50 [34]: 4.4 µM
- GI50 [35]: 3.73 µM
- GI50 [36]: 0.886 µM
- GI50 [37]: 0.947 µM
- GI50 [38]: 3.52 µM
- GI50 [39]: 2.3 µM
- GI50 [40]: 1.59 µM
- GI50 [41]: 0.643 µM
- GI50 [42]: 2.68 µM
- GI50 [43]: 2.31 µM
- GI50 [44]: 0.284 µM

SMILES: COc1ccccc1CNCCCN1C(=O)c2ccc3c4c(ccc(c24)C1=O)C(=O)N(CCCNCCCCN)C3=O
- ΔTm [1]: 29 °C
- ΔTm [2]: 12.2 °C
- GI50 [3]: 0.275 µM
- GI50 [4]: 0.216 µM
- GI50 [5]: 0.281 µM
- GI50 [6]: 0.394 µM
- GI50 [7]: 0.076 µM
- GI50 [8]: 0.258 µM
- GI50 [9]: 0.273 µM
- GI50 [10]: 0.808 µM
- GI50 [11]: 0.149 µM
- GI50 [12]: 0.185 µM
- GI50 [13]: 0.188 µM
- GI50 [14]: 0.324 µM
- GI50 [15]: 0.155 µM
- GI50 [16]: 0.448 µM
- GI50 [17]: 0.28 µM
- GI50 [18]: 0.292 µM
- GI50 [19]: 0.304 µM
- GI50 [20]: 0.188 µM
- GI50 [21]: 0.174 µM
- GI50 [22]: 0.343 µM
- GI50 [23]: 0.184 µM
- GI50 [24]: 0.223 µM
- GI50 [25]: 0.313 µM
- GI50 [26]: 0.153 µM
- GI50 [27]: 0.175 µM
- GI50 [28]: 0.179 µM
- GI50 [29]: 0.293 µM
- GI50 [30]: 0.155 µM
- GI50 [31]: 0.944 µM
- GI50 [32]: 0.231 µM
- GI50 [33]: 0.366 µM
- GI50 [34]: 0.619 µM
- GI50 [35]: 0.535 µM
- GI50 [36]: 0.582 µM
- GI50 [37]: 0.28 µM
- GI50 [38]: 1.86 µM
- GI50 [39]: 0.23 µM
- GI50 [40]: 0.853 µM
- GI50 [41]: 0.185 µM
- GI50 [42]: 0.204 µM
- GI50 [43]: 1.12 µM
- GI50 [44]: 0.085 µM

Reference: ChEMBL document CHEMBL4004831, “Naphthalene diimide-polyamine hybrids as antiproliferative agents: Focus on the architecture of the polyamine chains” (Eur J Med Chem, 2017)
